Cneo AK release: causes C. neoformans cell lysis | lysis activity, % at 15 µM | 360,000 compounds, 0.2% hits | AID 651654 | adenylate kinase release luminescence, 4 h; normalised: neutral wells 0, clomiphene wells 100;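 active = mean lysis activity across replicates of at least 80%, whatever share of replicates individually reach that level; inactive = mean lysis activity below 80%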
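Assay system: Cryptococcus neoformans yeast cells / Dosing: single-point compound dose / Timing: 4 h at 37 °C static, read 1 h later / Measured by: luminescence of released adenylate kinase using an AK detection reagent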
SUMO Mot1 rescue: SUMOylation pathway inhibition by Mot1-301 growth rescue; S. cerevisiae Mot1-301 growth rescue, ATP luminescence, 38.5C; percent above DMSO median, 100 means doubled; growth rescue, % at 18.8 µM; 320,000 compounds, 1% hits;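 active = every valid replicate shows activation above 250% relative to neutral control wells; inactive = the rest, any valid replicate at or below 250%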
C2C12 statin: suppressors of simvastatin-induced myotoxicity in C2C12 myotubes. ATP luminescence, 48 h; scaled: DMSO 0, geranylgeraniol control 100. rescue of ATP level, % at 7.49 µM. 330,000 compounds, 0.78% hits. AID 602340;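 active = mean ATP rescue above about 67%, or every replicate alone reaching that limit, limit read from the data, passing the limit was not always enough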;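 note: myotubes were challenged with 10 µM simvastatin during compound exposure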
Hits are given with their value; i = inactive; nt = no result given. The list is not random: actives were taken first. Their share in the collection is about 1.5%.

SMILES	Cneo AK release	SUMO Mot1 rescue	C2C12 statin
Cc1ccc(S(=O)(=O)N(C)C[C@@H]2OCCCC[C@@H](C)Oc3ccc(NC(=O)CCCCCC(=O)Nc4ccccc4N)cc3C(=O)N([C@H](C)CO)C[C@@H]2C)cc1	i	nt	nt
CCN(C(=O)Cn1c(=O)oc2ccccc21)c1cccc(C(F)(F)F)c1	i	nt	i
O=C(CSCC(=O)N1CCOCC1)Nc1nc(-c2ccc3c(c2)OCO3)cs1	i	i	i
CCCC#Cc1ccc2c(c1)O[C@H](CN(C)C(=O)Nc1ccccc1F)[C@@H](C)CN([C@H](C)CO)S2(=O)=O	i	nt	i
O=S(=O)(c1cccc(F)c1)N1CCN(Cc2cccc(OCCO)c2)CC1	i	nt	nt
COc1ccc(C(=O)n2nc(-c3ccco3)nc2N)cc1	i	i	i
O=C(Nc1ccccc1)N[C@@H]1CC[C@H](CCNS(=O)(=O)c2cccc(F)c2)O[C@H]1CO	i	nt	i
CCCNC(=O)c1onc(CSc2ccc(Cl)cc2)c1C(=O)NCCC(C)C	i	i	75
C[C@H]1CN([C@@H](C)CO)S(=O)(=O)c2ccc(C3=CCCC3)cc2O[C@H]1CN(C)S(C)(=O)=O	nt	nt	i
CCCNC(=O)C[C@@H]1CC[C@@H]2[C@@H](COc3ccc(NC(=O)NCC)cc3C(=O)N2C)O1	i	nt	i
COCc1cn(CC[C@H]2CC[C@H](NC(=O)Nc3ccc(Cl)cc3)[C@H](CO)O2)nn1	i	nt	i
C[C@H](CO)N1C[C@H](C)[C@H](CN(C)C(=O)C2CCC2)Oc2ncc(C#Cc3cccc(F)c3)cc2C1=O	i	nt	i
Cc1ccccc1NC(=O)C(=O)NCC1CCCN1S(=O)(=O)c1cccs1 (centres undefined)	i	i	i
C/C(=N\Nc1ccc(Cl)cc1)c1c(O)cc(C)oc1=O	nt	332	nt
O=C(Nc1ccc(S(=O)(=O)N2CCCCC2)cc1)c1ccco1	i	i	i
COc1ccc(C(O)(CCC(C)C)C(CN2CCOCC2)c2ccc(Cl)cc2)cc1 (centres undefined)	i	i	i
C[C@@H]1CCCCO[C@H](CN(C)C(=O)Nc2ccc(F)cc2)[C@H](C)CN([C@@H](C)CO)C(=O)c2cc(NC(=O)CCCN(C)C)ccc2O1	i	nt	nt
C[C@@H]1CCCCO[C@@H](CN(C)S(=O)(=O)c2ccc(F)cc2)[C@H](C)CN([C@@H](C)CO)C(=O)c2cc(NC(=O)Nc3cccc4ccccc34)ccc2O1	i	nt	84
C=C1CC(/C=C/c2cc(OC)c(OC)c(OC)c2)OC1=O (centres undefined)	i	nt	nt
C[C@@H]1CCCCO[C@H](CN(C)S(=O)(=O)c2ccc(F)cc2)[C@H](C)CN([C@@H](C)CO)C(=O)c2cc(NS(C)(=O)=O)ccc2O1	i	nt	81
CCOc1ccc2ncc(S(=O)(=O)c3ccccc3)c(N3CCN(c4ccccc4)CC3)c2c1	nt	i	i
C[C@@H]1CCCCO[C@@H](CN(C)C(=O)c2ccncc2)[C@H](C)CN([C@H](C)CO)C(=O)c2cc(NC(=O)Cc3ccccc3)ccc2O1	i	nt	i
COc1cc(/C=N/NC(=O)c2ccc(CN3C(=O)c4cccc5cccc3c45)cc2)cc(OC)c1O	i	i	87
CCCCC1(CC)C(=O)NC(=O)NC1=Nc1ccc(OC)cc1 (centres undefined)	i	i	i
COC(=O)C[C@@H]1C[C@@H]2c3cc(NC(=O)c4cccnc4)ccc3O[C@@H]2[C@H](CO)O1	i	nt	i
SMILES	Cneo AK release	SUMO Mot1 rescue	C2C12 statin
CN(C)c1ccc(C=C2C(=O)OC(C)(C)OC2=O)cc1	nt	i	i
COCC(=O)N(C)C[C@@H]1Oc2ncc(C#CCC3CCCC3)cc2C(=O)N([C@@H](C)CO)C[C@H]1C	103	nt	i
C[C@H]1CN([C@@H](C)CO)C(=O)c2cccc(NC(=O)Nc3ccc4c(c3)OCO4)c2O[C@@H]1CN(C)CC1CCCCC1	i	nt	86
C[C@H](N)c1nnc(SCC(=O)c2ccc(Cl)cc2)o1	i	nt	118.5
COc1ccc(NC(=O)Nc2ccc3c(c2)C(=O)N([C@@H](C)CO)C[C@H](C)[C@@H](CN(C)S(=O)(=O)c2ccc(Cl)cc2)OCCCC[C@H](C)O3)cc1	i	nt	nt
C[C@@H]1CCCCO[C@@H](CN(C)CC2CCCCC2)[C@@H](C)CN([C@H](C)CO)C(=O)c2cc(NC(=O)Nc3ccc(F)cc3)ccc2O1	i	nt	nt
CC1(C)CC(C(=O)Nc2nccs2)CCO1 (centres undefined)	i	i	120.9
Oc1ccccc1-c1nc(NCc2ccco2)c2ccccc2n1	i	i	nt
O=C(NCCc1ccccc1)C(=O)NCC1CCCN1S(=O)(=O)c1cccs1 (centres undefined)	i	355	i
CCS(=O)(=O)N1CCCCN2[C@@H](CO)[C@@H](c3ccc(C#CC(C)(C)O)cc3)[C@@H]2C1	i	nt	nt
COc1ccc(S(=O)(=O)N(C)C[C@@H]2Oc3ccc(NS(C)(=O)=O)cc3CC(=O)N([C@H](C)CO)C[C@H]2C)cc1	i	nt	i
CC(NC(=O)COc1cccc(Br)c1)C(=O)O (centres undefined)	nt	997	nt
O=C(Nc1ccc(F)cc1)NC1CCN(Cc2nnnn2Cc2ccco2)CC1	i	i	95.1
C[C@H](CO)N1C[C@H](C)[C@@H](CN(C)C(=O)NC2CCCCC2)Oc2ccc(NC(=O)CCC(F)(F)F)cc2CC1=O	i	nt	i
COc1cccc(NC(=O)N2C[C@@H](O)COC[C@H]3O[C@H](CC(=O)NCCCN4CCOCC4)CC[C@@H]32)c1	i	nt	i
C[C@@H]1CN([C@H](C)CO)C(=O)c2cc(NC(=O)c3ccccc3)ccc2O[C@@H](C)CCCCO[C@H]1CN(C)Cc1ccc2c(c1)OCO2	i	nt	nt
CCN(CC)S(=O)(=O)c1cccc(C(=O)NCCCn2ccnc2)c1	nt	i	i
O=C(NCC[C@@H]1CC[C@@H](NS(=O)(=O)c2cccc(F)c2)[C@@H](CO)O1)C1CCOCC1	i	nt	i
C[C@@H]1CN([C@@H](C)CO)C(=O)Cc2cc(NC(=O)Cc3ccccc3)ccc2O[C@@H]1CN(C)S(=O)(=O)c1ccc(F)cc1	i	nt	i
O=C(/C=N/O)NCc1cccnc1	i	i	i
O=C(C1CC1)N1CCC(C(O)(c2ccccc2)c2ccccc2)CC1	i	i	85
COCC#Cc1ccc2c(c1)O[C@H](CN(C)S(=O)(=O)c1cccc(OC)c1)[C@H](C)CN([C@@H](C)CO)S2(=O)=O	i	nt	i
O=C(NCC(=O)N(Cc1cccs1)C(C(=O)NC1CCCCC1)c1cccnc1)c1ccco1 (centres undefined)	i	i	133
C[C@H]1CN([C@@H](C)CO)S(=O)(=O)c2ccc(-c3ccc(F)cc3)cc2O[C@H]1CN(C)C(=O)Nc1ccc(F)cc1	nt	nt	i
O=C(NCC1(c2ccccc2)CCCC1)c1ccc(Br)cc1	nt	i	nt
SMILES	Cneo AK release	SUMO Mot1 rescue	C2C12 statin
COc1ccc(S(=O)(=O)n2ccc(C)n2)cc1C	i	i	i
C[C@@H]1CCCCO[C@H](CN(C)S(C)(=O)=O)[C@@H](C)CN([C@@H](C)CO)C(=O)c2cc(NS(=O)(=O)c3ccc(F)cc3)ccc2O1	i	nt	102
CC(C)(C)c1ccc(C(=O)NC(=S)NCc2cccnc2)cc1	nt	i	nt
O=C1CC(/C=C/c2ccc(Cl)cc2)=Nc2ccccc2N1	i	568	i
Cc1cc(C)cc(NC(=O)Cn2nnc(C(=O)NCc3ccc(F)cc3)c2N)c1	i	i	119.6
CCOC(=O)c1cnc2ccc(OCC)cc2c1N1CCN(c2ccccc2)CC1	i	i	80.7

Assay outcomes: PubChem, Broad Institute
